Results of several laboratories.
Each line is one published result; the experiments were not run side by side.
Matrix: plasma

Cc1ccc(NC(=O)c2ccc(CN3CCN(C)CC3)cc2)cc1Nc1nccc(-c2cncc(-c3oncc3C)c2)n1
half-life (human; oral, 200 mg/day, multiple doses, steady state, healthy volunteers): 23.3 h

NS(=O)(=O)OC[C@@H]1C[C@@H](n2ccc3c(N[C@H]4CCc5ccccc54)ncnc32)C[C@@H]1O
half-life (human; intravenous, 20 mg/m², patients): 5.1 h

CC(C)n1c(Nc2cccnc2)nc2cnc(Nc3ccc(N4CCN(C)CC4)cc3)nc21
half-life (male human; oral, 150 mg, single dose): 36 h

CC[C@H](C)CCCCC(=O)N[C@@H](CCN)C(=O)N[C@H](C(=O)N[C@@H](CCN)C(=O)N[C@H]1CCNC(=O)[C@H]([C@@H](C)O)NC(=O)[C@H](CCN)NC(=O)[C@H](CCN)NC(=O)[C@H](CC(C)C)NC(=O)[C@@H](Cc2ccccc2)NC(=O)[C@H](CCN)NC1=O)[C@@H](C)O
half-life (human; intravenous, 0.75 mg/kg, single dose, infusion): 5.44 h

CNC(=O)n1ccc2cc(Oc3ccnc(NC(=O)c4ccc(C5CCN(CCO)CC5)cc4)c3)c(OCCOC)cc21
half-life (human; oral, 35 mg, single dose, fed, healthy volunteers): 28.3 h

Cc1ccc(C(=O)Nc2ccc(CN3CCN(C)CC3)c(C(F)(F)F)c2)cc1C#Cc1cnc2[nH]ncc2c1
half-life (human; oral, 40 mg, single dose, healthy volunteers): 26.1 h

NC(=S)NN=Cc1ncccc1N
half-life (human; oral, 150 mg): 1.5 h

Cn1cc(Nc2nc(N)nc(-c3cccc(-n4ccc5cc(C6CC6)cc(F)c5c4=O)c3CO)n2)cn1
half-life (human; oral, 300 mg, single dose, fasted, suspension): 9 h

COc1ccc([C@@H](O)c2cc(-c3ncnc4cc(N5CCOCC5)ccc34)c(F)cc2Cl)nn1
half-life (human; oral, 200 mg, single dose, patients): 3.94 h
